The subject of assay [1] is Escherichia coli. The assay is described as follows: Antibacterial activity against wild type Escherichia coli ATCC 25922 by CLSI based broth microdilution method. It counts as functional. The method, boiled down: (§1)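 MIC read by CLSI broth microdilution (M07-A10) from direct colony suspension inocula. Reference strains came from ATCC: wild-type E. coli ATCC 25922 and K. pneumoniae ATCC 13883. An efflux-defective ΔtolC E. coli isogenic to ATCC 25922 was also used.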
(Dilution methods test growth across graded concentrations, often in twofold steps.)

The test system of assay [2] is Klebsiella pneumoniae. The assay is described as follows: Antibacterial activity against wild type Klebsiella pneumoniae ATCC 13883 by CLSI based broth microdilution method. The assay is classed as functional. The method, boiled down:
as §1

Assay [3] relates to Klebsiella pneumoniae. Put plainly: Antibacterial activity against Klebsiella pneumoniae by CLSI based broth microdilution method. It counts as functional. The method in brief:
as §1

Assay [4] deals with Escherichia coli. The assay is described as follows: Antibacterial activity against efflux-defective (deltatolC) Escherichia coli ATCC 25922 by broth microdilution method. The assay is classed as functional. The method in brief:
as §1

Assay [5] concerns Escherichia coli. The assay is described as follows: Antibacterial activity against Escherichia coli by CLSI based broth microdilution method. It counts as functional. The method, boiled down:
as §1

Assay [6] concerns the target Bacterial 70S ribosome. The assay is described as follows: Inhibition of ribosome-mediated translation in Cell-free Escherichia coli protein synthesis system using pCmGFP as plasmid incubated at 30 degreeC measured every 20 mins by invitro coupled transcription-translation system based fluorescence analysis. It counts as subcellular. The method, boiled down: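 E. coli cell-free coupled transcription-translation; template was gfp amplified from pCmGFP and cloned into pEXP5-CT, 1 µg plasmid DNA added to start each reaction. Feed buffer added at 30 min. Run at 30 °C, fluorescence (ex 475/em 520 nm) read every 20 min. IC50 taken from the signal 1 h after feed buffer addition.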

pIC50: −log10 of the molar value. ≈ marks a conversion by molar mass, not a printed value. Starred links: 1 amine or outer side, 2 acyl side, 3 side chain; linkers in the order of their positions; H or OH if unused. Non-standard residues stand in square brackets, D forms with d. Residues, ends and D or L forms follow the SMILES beside them. Dab(3S-OH) = NC[C@H](O)[C@H](N)C(=O)O; X1 = O=C([C@@H](CCCO)N[*:1])[*:2]; ΔZArg = N=C(N)NCC/C=C(\N)C(=O)O

What is called MIC is the smallest concentration in the dilution series that meets the test's criterion for growth inhibition. A higher MIC goes with weaker potency. By MIC90 is commonly meant an inhibitory concentration at the 90% level, which refers to growth in some studies and to a panel of isolates in others. The low end stands for higher susceptibility, the high end for lower susceptibility. What is called pIC50 is the IC50 on a negative log10 scale, so that one unit is a factor of ten. A low value points to a high IC50. For the molecule `C[C@H](NC(=O)[C@@H](NC(=O)[C@@H](N)CCCCN)[C@@H](O)CN)C(=O)NCC(=O)N[C@H](CCCN)C(=O)N1CCC[C@H]1C(=O)N[C@@H](Cc1cnc[nH]1)C(=O)N[C@@H](CCCCN)C(=O)N/C(=C\CCNC(=N)N)C(=O)O`, the values for the MIC in assay [1], in assay [2] and in assay [4] were 8 µg/mL (≈ 7.83 µM), 4 µg/mL (≈ 3.92 µM) and 8 µg/mL (≈ 7.83 µM), respectively. The MIC90 in assay [3] is 8 µg/mL (≈ 7.83 µM); in assay [5] it was 32 µg/mL (≈ 31.3 µM). Further, in assay [6], the pIC50 is 6.30.
As for `C[C@H](NC(=O)[C@@H](NC(=O)[C@@H](N)CCCCN)[C@H](O)CN)C(=O)NCC(=O)N[C@H](CCCN)C(=O)N1CCC[C@H]1C(=O)N[C@@H](Cc1c[nH]cn1)C(=O)N[C@@H](CCCCN)C(=O)N/C(=C\CCNC(=N)N)C(=O)O`, the negative logarithm of the IC50 (pIC50) in assay [6] is under 4.40.
Still for that read-out and setting: in the case of `C[C@H](NC(=O)[C@@H](NC(=O)[C@@H](N)CCCCN)[C@@H](O)C(C)(C)N)C(=O)NCC(=O)N[C@H](CCCN)C(=O)N1CCC[C@H]1C(=O)N[C@@H](Cc1c[nH]cn1)C(=O)N[C@@H](CCCCN)C(=O)N/C(=C\CCNC(=N)N)C(=O)O` it was under 4.40; in that of `CCCC[C@@H](NC(=O)CNC(=O)[C@H](C)NC(=O)[C@@H](NC(=O)[C@@H](N)CCCCN)[C@@H](O)CN)C(=O)N1CCC[C@H]1C(=O)N[C@@H](Cc1c[nH]cn1)C(=O)N[C@@H](CCCCN)C(=O)N/C(=C\CCNC(=N)N)C(=O)O`, under 4.40; in that of `C[C@H](NC(=O)[C@@H](NC(=O)[C@@H](N)CCCCN)[C@@H](O)[C@@H](C)N)C(=O)NCC(=O)N[C@H](CCCN)C(=O)N1CCC[C@H]1C(=O)N[C@@H](Cc1c[nH]cn1)C(=O)N[C@@H](CCCCN)C(=O)N/C(=C\CCNC(=N)N)C(=O)O`, 5.00.
Same read-out and setting: in the case of `C[C@H](NC(=O)[C@@H](NC(=O)[C@@H](N)CCCCN)[C@H](C)O)C(=O)NCC(=O)N[C@H](CCCN)C(=O)N1CCC[C@H]1C(=O)N[C@@H](Cc1c[nH]cn1)C(=O)N[C@@H](CCCCN)C(=O)N/C(=C\CCNC(=N)N)C(=O)O` it was under 4.40.
Same read-out and setting: in the case of `C[C@H](NC(=O)[C@H](CO)NC(=O)[C@@H](N)CCCCN)C(=O)NCC(=O)N[C@H](CCCN)C(=O)N1CCC[C@H]1C(=O)N[C@@H](Cc1c[nH]cn1)C(=O)N[C@@H](CCCCN)C(=O)N/C(=C\CCNC(=N)N)C(=O)O` it was under 4.40; in that of `C[C@H](NC(=O)[C@H](CCN)NC(=O)[C@@H](N)CCCCN)C(=O)NCC(=O)N[C@H](CCCN)C(=O)N1CCC[C@H]1C(=O)N[C@@H](Cc1c[nH]cn1)C(=O)N[C@@H](CCCCN)C(=O)N/C(=C\CCNC(=N)N)C(=O)O`, 4.77.
In assay [6], `C[C@H](NC(=O)[C@@H](NC(=O)[C@@H](N)CCCCN)[C@@H](O)[C@H](C)N)C(=O)NCC(=O)N[C@H](CCCN)C(=O)N1CCC[C@H]1C(=O)N[C@@H](Cc1c[nH]cn1)C(=O)N[C@@H](CCCCN)C(=O)N/C(=C\CCNC(=N)N)C(=O)O` showed a pIC50 of under 4.40.
The same measure, in the same setting: in the case of `C[C@H](NC(=O)[C@@H](NC(=O)[C@@H](N)CCCCN)[C@@H](O)CCN)C(=O)NCC(=O)N[C@H](CCCN)C(=O)N1CCC[C@H]1C(=O)N[C@@H](Cc1c[nH]cn1)C(=O)N[C@@H](CCCCN)C(=O)N/C(=C\CCNC(=N)N)C(=O)O` it was 4.84.
Still for that read-out and setting: in the case of `CO[C@@H](CN)[C@H](NC(=O)[C@@H](N)CCCCN)C(=O)N[C@@H](C)C(=O)NCC(=O)N[C@H](CCCN)C(=O)N1CCC[C@H]1C(=O)N[C@@H](Cc1c[nH]cn1)C(=O)N[C@@H](CCCCN)C(=O)N/C(=C\CCNC(=N)N)C(=O)O` it was under 4.40.
`CNC[C@H](O)[C@H](NC(=O)[C@@H](N)CCCCN)C(=O)N[C@@H](C)C(=O)NCC(=O)N[C@H](CCCN)C(=O)N1CCC[C@H]1C(=O)N[C@@H](Cc1c[nH]cn1)C(=O)N[C@@H](CCCCN)C(=O)N/C(=C\CCNC(=N)N)C(=O)O`: the minimal inhibitory concentration (MIC) came out at 64 µg/mL (≈ 61.8 µM) in assay [1], 32 µg/mL (≈ 30.9 µM) in assay [2] and 64 µg/mL (≈ 61.8 µM) in assay [4]. Moreover, the pIC50 in assay [6] was 5.49.
In assay [6], `C[C@H](NC(=O)[C@@H](NC(=O)[C@@H](N)CCCCN)[C@@H](O)CN)C(=O)NCC(=O)N[C@H](CCN)C(=O)N1CCC[C@H]1C(=O)N[C@@H](Cc1c[nH]cn1)C(=O)N[C@@H](CCCCN)C(=O)N/C(=C\CCNC(=N)N)C(=O)O` had a pIC50 of 4.44.
The same measure, in the same setting: in the case of `C[C@H](NC(=O)[C@@H](NC(=O)[C@@H](N)CCCCN)[C@@H](C)CN)C(=O)NCC(=O)N[C@H](CCCN)C(=O)N1CCC[C@H]1C(=O)N[C@@H](Cc1c[nH]cn1)C(=O)N[C@@H](CCCCN)C(=O)N/C(=C\CCNC(=N)N)C(=O)O` it was 4.57; in that of `C[C@H](NC(=O)[C@@H](NC(=O)[C@@H](N)CCCCN)[C@@H](O)CN)C(=O)NCC(=O)N[C@](C)(CCCN)C(=O)N1CCC[C@H]1C(=O)N[C@@H](Cc1c[nH]cn1)C(=O)N[C@@H](CCCCN)C(=O)N/C(=C\CCNC(=N)N)C(=O)O`, 4.74; in that of `CNCCC[C@@H](NC(=O)CNC(=O)[C@H](C)NC(=O)[C@@H](NC(=O)[C@@H](N)CCCCN)[C@@H](O)CN)C(=O)N1CCC[C@H]1C(=O)N[C@@H](Cc1c[nH]cn1)C(=O)N[C@@H](CCCCN)C(=O)N/C(=C\CCNC(=N)N)C(=O)O`, under 4.40.
The same measure, in the same setting: in the case of `C[C@H](N)CC[C@@H](NC(=O)CNC(=O)[C@H](C)NC(=O)[C@@H](NC(=O)[C@@H](N)CCCCN)[C@@H](O)CN)C(=O)N1CCC[C@H]1C(=O)N[C@@H](Cc1c[nH]cn1)C(=O)N[C@@H](CCCCN)C(=O)N/C(=C\CCNC(=N)N)C(=O)O` it was 4.75; in that of `C[C@H](NC(=O)[C@@H](NC(=O)[C@@H](N)CCCCN)[C@@H](O)CN)C(=O)NCC(=O)N[C@H](CC[C@@H](C)N)C(=O)N1CCC[C@H]1C(=O)N[C@@H](Cc1c[nH]cn1)C(=O)N[C@@H](CCCCN)C(=O)N/C(=C\CCNC(=N)N)C(=O)O`, under 4.40; in that of `C[C@H](NC(=O)[C@@H](NC(=O)[C@@H](N)CCCCN)[C@@H](O)CN)C(=O)NCC(=O)N[C@H](CCCCN)C(=O)N1CCC[C@H]1C(=O)N[C@@H](Cc1c[nH]cn1)C(=O)N[C@@H](CCCCN)C(=O)N/C(=C\CCNC(=N)N)C(=O)O`, under 4.40.
Molecule `CC(=O)NCCC[C@@H](NC(=O)CNC(=O)[C@H](C)NC(=O)[C@@H](NC(=O)[C@@H](N)CCCCN)[C@@H](O)CN)C(=O)N1CCC[C@H]1C(=O)N[C@@H](Cc1c[nH]cn1)C(=O)N[C@@H](CCCCN)C(=O)N/C(=C\CCNC(=N)N)C(=O)O` gave a negative logarithm of the IC50 (pIC50) in assay [6] of under 4.40.
Consider `C[C@H](NC(=O)[C@@H](NC(=O)[C@@H](N)CCCCN)[C@@H](O)CN)C(=O)NCC(=O)N[C@H](CCCO)C(=O)N1CCC[C@H]1C(=O)N[C@@H](Cc1c[nH]cn1)C(=O)N[C@@H](CCCCN)C(=O)N/C(=C\CCNC(=N)N)C(=O)O` (H-K[Dab(3S-OH)]AG[X1]PHK[ΔZArg]-OH), for which the MIC in assay [1], in assay [2] and in assay [4] was over 64 µg/mL each time. Moreover, the negative logarithm of the IC50 (pIC50) in assay [6] is 5.89.

Values taken from ChEMBL document CHEMBL4725223, “Structure-activity relationship studies on the inhibition of the bacterial translation of novel Odilorhabdins analogues” (Bioorg Med Chem, 2020).
